From article PMC3219927 (Nature medicine, 2011)
Ends that are not written are not given here.

Experiments:
[1] = system: ddC-induced tactile hypersensitivity; assay: ddC-induced neuropathic pain, paw withdrawal threshold; assay type: in vivo, rat; details: single ddC injection
[2] = system: meningeal blood flow (dura mater); assay: Laser Doppler flowmetry of meningeal blood flow; assay type: in vivo, rat
formalin-induced edema = assay: Formalin-induced paw edema; assay type: in vivo, rat; details: formalin 2.5%, compared to saline; 1 h after injection
neurons [3] = details: not told
[4] = system: dorsal root ganglion (DRG) neurons; assay: Depolarization-induced calcium influx, DRG neurons; assay type: cell-based; details: plasmid expression
N-type Ca^2+ channels = assay type: cell-based; details: DRGs, Fura-2 imaging
[5] = system: cytosolic loop 1 (L1) of CaV2.2; assay: Surface plasmon resonance, immobilized L1; assay type: binding; details: 1/3/5 μM; dissociation monitored for 4 min
Method in brief: (§1)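 Test peptide or scrambled control peptide injected at 1, 3 and 5 μM over immobilized CaV2.2 L1 or Ct-dis. Binding was recorded as sensorgrams in resonance units, with dissociation followed for 4 min.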

hippocampal neurons = assay: Depolarization-induced calcium influx, hippocampal neurons; assay type: cell-based; details: plasmid expression
[6] = system: interaction between CRMP-2 and Ct-dis of CaV2.2; assay: In vitro binding; details: Ct-dis-GST, peptide 10 μM
Method in brief: (§2)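 GST fusions of the CaV2.2 loop 1 (L1) or distal C-terminus (Ct-dis) incubated in vitro with CRMP-2 alongside test peptide or scrambled control peptide, each at 10 μM. CRMP-2 retained on the fusion proteins was detected by immunoblot with a CRMP-2 antibody.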

CaV2.2 = CaV2.2 surface localisation; assay type: cell-based; details: CAD neuronal cell line, co-expression of CaV2.2 with CBD3 (fused to GFP)
[7] = system: interaction between CRMP-2 and L1 of CaV2.2; assay: In vitro binding; details: L1-GST, peptide 10 μM
Method in brief: as §2

neurons [8] = assay: Cell permeation / entry into neurons; details: in vitro, ex vivo and in vivo
[9] = system: interaction between tubulin and CRMP-2; assay: Co-immunoprecipitation with CRMP-2 antibody from spinal cord lysates, tubulin; assay type: binding
[10] = system: distal C-terminus (Ct-dis) of CaV2.2; assay: Surface plasmon resonance, immobilized Ct-dis; assay type: binding; details: 1/3/5 μM; dissociation monitored for 4 min
Method in brief: as §1

Compound: Nc1ccn([C@H]2CC[C@@H](CO)O2)c(=O)n1 [ddC, 2',3'-dideoxycytidine]
- PWT after ddC [1]: exhibited a decrease in PWT

Compound: CGRP8-37: CGRP antagonist (VTHRLAGLLSRSGGVVKNNFVPTNVGSKAF; ends and bridges not checked; UniProt P06881 90-119, looked up, fragment)
- Dependence of capsaicin-induced blood flow changes on CGRP ([2]; prior dural administration of CGRP antagonist): could be blocked by prior dural administration of the CGRP antagonist, CGRP8-37

Compound: COc1cc(CNC(=O)CCCC/C=C/C(C)C)ccc1O [Capsaicin, capsaicin]
- Meningeal blood flow response to capsaicin alone ([2]; nasally administered capsaicin, 100 nM): rapid and robust increase in meningeal blood flow

Compound: Formalin
- Change in paw thickness (formalin-induced edema): 4 fold

Compound: CBD3 (ARSRLAELRGVPRGL)
- Cell permeability / entry into neurons (neurons [3]): not cell permeant
- Depolarization-induced calcium influx [4]: reduced depolarization-induced calcium influx
- K+-evoked Ca2+ influx, channel selectivity (N-type Ca^2+ channels): reduced K^+-evoked Ca^2+ influx selectively through N-type Ca^2+ channels
- Binding to immobilized L1 [5]: bound to immobilized L1 and Ct-dis proteins
- Depolarization-induced calcium influx (hippocampal neurons): reduced depolarization-induced calcium influx
- Ability of Ct-dis to pull down CRMP-2 [6]: dramatic reduction in ability of L1 or Ct-dis proteins to pull down CRMP-2
- CaV2.2 localisation on co-expression (CaV2.2): almost complete retention of the channel in cytoplasmic aggregates
- Ability of L1 to pull down CRMP-2 [7]: dramatic reduction in ability of L1 or Ct-dis proteins to pull down CRMP-2
- Passage into cells, time (neurons [8]): conjugation of CBD3 to HIV-1 TAT facilitated its passage into cells in vitro, ex vivo and in vivo within minutes
- Effect on interaction between tubulin and CRMP-2 [9]: did not affect the interaction between tubulin and CRMP-2
- Binding to immobilized Ct-dis [10]: bound to immobilized L1 and Ct-dis proteins
